{"source": "ChEMBL document CHEMBL1123489", "about": "“Antineoplastic activity of 3'-(chloroethyl)nitrosourea analogues of 2'-deoxyuridine and 2'-deoxy-5-fluorouridine” (J Med Chem, 1986)", "key": {"L1210 [1]": {"tested_on": "L1210", "test": "Compound was tested in vitro for cytotoxicity against L1210 leukemia cells in tumor bearing mice.", "assay_type": "functional", "details": "Mus musculus, read-out: ED50 (the source's name)", "summary_of_the_method": "(§1)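 Mouse L1210 cells grown in suspension in Fischer's medium with 10% horse serum, 37 °C, 5% CO2. Exponential-phase cells at 2 × 10⁴ cells/mL exposed to compound. Cell number counted against drug-free control after 24, 48 and 72 h. ED50 (concentration inhibiting growth by 50%) estimated from dose-response curves from replicate independent experiments.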"}, "L1210 [2]": {"tested_on": "L1210", "test": "Compound was tested in vitro for alkylating activity against L1210 leukemia cells in tumor bearing mice", "assay_type": "functional, Mus musculus", "summary_of_the_method": "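4-(4-Nitrobenzyl)pyridine alkylation measured after 120 min at 37 °C, pH 6.4. Activity expressed relative to BCNU (set at 1.00). Three determinations per compound.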"}, "L1210 [3]": {"tested_on": "L1210", "test": "Compound was tested in vitro for carbomoylating activity against L1210 leukemia cells in tumor bearing mice", "assay_type": "functional, Mus musculus", "summary_of_the_method": "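Extent of carbamoylation of 5'-amino-5'-deoxythymidine measured after incubation with nitrosourea for 6 h at 37 °C in phosphate-buffered saline. Activity expressed relative to BCNU (set at 1.00). Three determinations per compound.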"}, "L1210 [4]": {"tested_on": "L1210", "test": "Effect on the maximum weight loss of mice bearing L1210 leukemia at a dose of 80 mg/kg on days 11", "assay_type": "functional, Mus musculus"}, "L1210 [5]": {"tested_on": "L1210", "test": "Effect on the survival time of mice bearing L1210 leukemia at a dose of 20 mg/kg", "assay_type": "functional, Mus musculus", "summary_of_the_method": "(§2)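 L1210 ascites cells from 7-day growths in donor CDF1 female mice were diluted in isotonic saline, and about 10^5 cells were injected i.p. Drug was given as one i.p. injection in isotonic saline, 24 h after implantation. Groups held five or six weight-matched mice, with saline vehicle controls. T/C × 100 = treated/control survival time in dying animals; >60-day survivors counted.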"}, "L1210 [6]": {"tested_on": "L1210", "test": "Effect on the survival time of mice bearing L1210 leukemia at a dose of 40 mg/kg", "assay_type": "functional, Mus musculus", "summary_of_the_method": "as §2"}, "L1210 [7]": {"tested_on": "L1210", "test": "Effect on the survival time of mice bearing L1210 leukemia at a dose of 80 mg/kg", "assay_type": "functional, Mus musculus", "summary_of_the_method": "as §2"}, "L1210 [8]": {"tested_on": "L1210", "test": "Effect on the survival time of mice bearing L1210 leukemia at a dose of 40 mg/kg on 30th day", "assay_type": "functional, Mus musculus"}, "L1210 [9]": {"tested_on": "L1210", "test": "Effect on the survival time of mice bearing L1210 leukemia at a dose of 80 mg/kg on 30th day", "assay_type": "functional, Mus musculus"}, "L1210 [10]": {"tested_on": "L1210", "test": "Compound was tested in vitro for cytotoxicity against L1210 leukemia cells in tumor bearing mice", "assay_type": "functional", "details": "Mus musculus, read-out: ED50 (the source's name)", "summary_of_the_method": "as §1"}, "L1210 [11]": {"tested_on": "L1210", "test": "Effect on the survival time of mice bearing L1210 leukemia at a dose of 20 mg/kg on 30th day", "assay_type": "functional, Mus musculus"}, "[12]": {"test": "Half-life, determined by incubation at 37 degree celsius in PBS (pH 7.4)"}, "L1210 [13]": {"tested_on": "L1210", "test": "Effect on the maximum weight loss of mice bearing L1210 leukemia at a dose of 20 mg/kg", "details": "Mus musculus"}, "L1210 [14]": {"tested_on": "L1210", "test": "Effect on the maximum weight loss of mice bearing L1210 leukemia at a dose of 40 mg/kg on days 6-8"}, "L1210 [15]": {"tested_on": "L1210", "test": "Effect on the maximum weight loss of mice bearing L1210 leukemia at a dose of 80 mg/kg on days 9", "assay_type": "functional, Mus musculus"}, "L1210 [16]": {"tested_on": "L1210", "test": "Effect on the maximum weight loss of mice bearing L1210 leukemia at a dose of 40 mg/kg on days 5-8"}}}
{"smiles": "Cc1cn([C@H]2C[C@H](N)[C@@H](CO)O2)c(=O)[nH]c1=O", "note": "[3-AMINO- 3-DEOXYTHYMIDINE]", "values": [{"measurement": "EC50", "setting": "L1210 [1]", "result": 0.8, "unit": "µM"}]}
{"smiles": "O=NN(CCCl)C(=O)N[C@@H]1CC(n2ccc(=O)[nH]c2=O)O[C@@H]1CO", "note": "(stereo not given in full)", "values": [{"measurement": "Activity", "setting": "L1210 [2]", "result": 1.65}, {"measurement": "Activity", "setting": "L1210 [3]", "result": 0.85}, {"measurement": "Max weight loss", "setting": "L1210 [4]", "result": 21, "unit": "%"}, {"measurement": "Average survival days", "setting": "L1210 [5]", "result": 20.4}, {"measurement": "Body weight", "setting": "L1210 [5]", "result": 18.8, "unit": "g"}, {"measurement": "T/C", "setting": "L1210 [5]", "result": 243, "unit": "%"}, {"measurement": "Weight change", "setting": "L1210 [5]", "result": 9, "unit": "%"}, {"measurement": "Average survival days", "setting": "L1210 [6]", "result": 31}, {"measurement": "Body weight", "setting": "L1210 [6]", "result": 19, "unit": "g"}, {"measurement": "T/C", "setting": "L1210 [6]", "result": 369, "unit": "%"}, {"measurement": "Weight change", "setting": "L1210 [6]", "result": 5, "unit": "%"}, {"measurement": "Average survival days", "setting": "L1210 [7]", "result": 8.3}, {"measurement": "Body weight", "setting": "L1210 [7]", "result": 19.5, "unit": "g"}, {"measurement": "T/C", "setting": "L1210 [7]", "result": 99, "unit": "%"}, {"measurement": "Weight change", "setting": "L1210 [7]", "result": 13, "unit": "%"}, {"measurement": "Body weight", "setting": "L1210 [8]", "result": 22.1, "unit": "g"}, {"measurement": "Body weight", "setting": "L1210 [9]", "result": 20.8, "unit": "g"}, {"measurement": "EC50", "setting": "L1210 [10]", "result": 12.5, "unit": "µM"}, {"measurement": "Body weight", "setting": "L1210 [11]", "result": 22, "unit": "g"}, {"measurement": "half-life", "setting": "[12]", "result": 27.3, "unit": "min"}, {"measurement": "Max weight loss", "setting": "L1210 [13]", "result": "None"}, {"measurement": "Max weight loss", "setting": "L1210 [14]", "result": 2, "unit": "%"}]}
{"smiles": "Cc1cn(C2CC(NC(=O)N(CCCl)N=O)C(CO)O2)c(=O)[nH]c1=O", "note": "(stereo not given)", "values": [{"measurement": "Activity", "setting": "L1210 [2]", "result": 2}, {"measurement": "Activity", "setting": "L1210 [3]", "result": 0.85}, {"measurement": "EC50", "setting": "L1210 [1]", "result": 1.5, "unit": "µM"}, {"measurement": "half-life", "setting": "[12]", "result": 37.3, "unit": "min"}]}
{"smiles": "O=NN(CCCl)C(=O)NCCCl", "note": "[CARMUSTINE]", "values": [{"measurement": "Activity", "setting": "L1210 [2]", "result": 1}, {"measurement": "Activity", "setting": "L1210 [3]", "result": 1}, {"measurement": "EC50", "setting": "L1210 [1]", "result": 4, "unit": "µM"}, {"measurement": "half-life", "setting": "[12]", "result": 50, "unit": "min"}]}
{"smiles": "O=NN(CCCl)C(=O)N[C@@H]1CC(n2cc(F)c(=O)[nH]c2=O)O[C@@H]1CO", "note": "(stereo not given in full)", "values": [{"measurement": "Activity", "setting": "L1210 [2]", "result": 1.78}, {"measurement": "Activity", "setting": "L1210 [3]", "result": 0.77}, {"measurement": "EC50", "setting": "L1210 [1]", "result": 2.5, "unit": "µM"}, {"measurement": "Average survival days", "setting": "L1210 [5]", "result": 18.7}, {"measurement": "Body weight", "setting": "L1210 [5]", "result": 26.1, "unit": "g"}, {"measurement": "T/C", "setting": "L1210 [5]", "result": 223, "unit": "%"}, {"measurement": "Weight change", "setting": "L1210 [5]", "result": 4, "unit": "%"}, {"measurement": "Average survival days", "setting": "L1210 [6]", "result": 14}, {"measurement": "Body weight", "setting": "L1210 [6]", "result": 19.5, "unit": "g"}, {"measurement": "T/C", "setting": "L1210 [6]", "result": 167, "unit": "%"}, {"measurement": "Weight change", "setting": "L1210 [6]", "result": 5, "unit": "%"}, {"measurement": "Average survival days", "setting": "L1210 [7]", "result": 9}, {"measurement": "Body weight", "setting": "L1210 [7]", "result": 20.5, "unit": "g"}, {"measurement": "T/C", "setting": "L1210 [7]", "result": 107, "unit": "%"}, {"measurement": "Weight change", "setting": "L1210 [7]", "result": 4, "unit": "%"}, {"measurement": "Body weight", "setting": "L1210 [8]", "result": 22.1, "unit": "g"}, {"measurement": "Body weight", "setting": "L1210 [9]", "result": 21.3, "unit": "g"}, {"measurement": "Body weight", "setting": "L1210 [11]", "result": 22, "unit": "g"}, {"measurement": "Max weight loss", "setting": "L1210 [15]", "result": 14, "unit": "%"}, {"measurement": "half-life", "setting": "[12]", "result": 36.1, "unit": "min"}, {"measurement": "Max weight loss", "setting": "L1210 [13]", "result": "None"}, {"measurement": "Max weight loss", "setting": "L1210 [16]", "result": 3, "unit": "%"}]}
{"smiles": "NC1CC(n2cc(F)c(=O)[nH]c2=O)OC1CO", "note": "(stereo not given)", "values": [{"measurement": "EC50", "setting": "L1210 [1]", "result": 15, "unit": "µM"}]}
{"smiles": "N[C@H]1C[C@H](n2ccc(=O)[nH]c2=O)O[C@@H]1CO", "values": [{"measurement": "EC50", "setting": "L1210 [1]", "result": 18, "unit": "µM"}]}
